Calls of active or inactive are those of the source. The rule behind the calls is not given here.

Data set [1] can be described thus: Cytotoxicity against human HepG2.2.15 cells after 9 days by MTT assay. The format is cell-based, HepG2 2.2.15. The note with it: read-out: TC50. A digest of the protocol:
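HepG2.2.15 cells were treated as in the antiviral assay (RPMI 1640, 2% FBS, daily renewal), with untreated controls on each plate. Viability after 9 days of treatment was read from neutral red uptake as absorbance at 510 nm relative to untreated cells. TC50 is the 50% cytotoxic concentration.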

For data set [2], the system named is Hepatitis B virus. In words: Antiviral activity against HBV assessed as inhibition of viral e-antigen production by enzyme immunoassay. Type of data set: functional, organism-based. The essentials:
(§1)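 Confluent HepG2.2.15 cells were treated with varied doses in RPMI 1640 plus 2% FBS, with fresh medium and drug each day for 8 days. Secreted HBeAg or HBsAg in the supernatant was measured by semiquantitative enzyme immunoassay, giving a 50% inhibitory concentration (IC50).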

The nature of data set [3]: Selectivity index, ratio of TC50 for human HepG2.2.15 cells to IC50 for HBV e-antigen production. A digest of the protocol: (§2)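 SI = TC50/IC50. TC50 is the 50% cytotoxic concentration in HepG2.2.15 cells by neutral red uptake after 9 days. IC50 comes from the 8-day HepG2.2.15 treatment in RPMI 1640 with 2% FBS, read by Southern blot for DNA or by enzyme immunoassay for secreted HBeAg or HBsAg.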

Data set [4] in a line: Selectivity index, ratio of TC50 for human HepG2.2.15 cells to IC50 for HBV DNA replication. The essentials:
as §2

Data set [5] deals with Hepatitis B virus. In words: Antiviral activity against HBV assessed as inhibition of viral DNA replication by Southern blot. Type of data set: functional, organism-based. The essentials:
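Confluent HepG2.2.15 cultures were dosed across a range of concentrations in RPMI 1640 with 2% FBS. Medium and compound were renewed daily for 8 days. Intracellular HBV DNA was quantified by Southern blot hybridization and IC50 was taken as the 50% inhibitory concentration.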

Data set [6] has as its system Hepatitis B virus. In words: Antiviral activity against HBV assessed as inhibition of viral surface-antigen production by enzyme immunoassay. The format is functional, organism-based. A digest of the protocol: as §1
Data set [7] can be described thus: Selectivity index, ratio of TC50 for human HepG2.2.15 cells to IC50 for HBV surface antigen production. A digest of the protocol:
as §2

Data set [8] deals with Hepatitis B virus. As to the kind of experiment: Antiviral activity against HBV assessed as inhibition of viral surface-antigen production at <60 uM by enzyme immunoassay. Type of data set: functional, organism-based.

Turning to `CCOC(=O)c1cc2c(CN(C)C)c(O)c(OC)cc2nc1CSc1ccccc1OC`, the CC50 at 216 h in data set [1] came to 58.5 µM. In addition, the IC50 in data set [2] turned out to be 20.5 µM. The Ratio in data set [3] was determined as 2.9.
For `CCOC(=O)c1cc2c(Cn3ccnc3)c(O)c(OC)cc2nc1CSc1cccc(OC)c1`, the CC50 at 216 h in data set [1] turned out to be 186 µM. For the same compound, in data set [2], the IC50 turned out to be 65.1 µM. For the same compound, in data set [3], the Ratio is 2.9.
As to `Nc1ccn([C@@H]2CS[C@H](CO)O2)c(=O)n1` [LAMIVUDINE], the CC50 at 216 h in data set [1] came out at 2210 µM. In data set [4], the Ratio was 7.1. The IC50 in data set [5] is 311 µM.
Turning to `CCOC(=O)c1cc2c(Cn3ccnc3)c(O)c(OC)cc2nc1CSc1ccc(F)cc1`, in data set [1], the CC50 at 216 h stood at 202 µM. The IC50 in data set [6] came out at 42.8 µM; in data set [5], 41.7 µM. Also, the Ratio was found to be 6 in data set [7] and 6.2 in data set [4].
In the case of `CCOC(=O)c1cc2c(CN3CCN(C)CC3)c(O)c(OC)cc2nc1CSc1ccc(F)c(F)c1`, the CC50 at 216 h in data set [1] came out at 55.3 µM. For the same compound, the IC50 in data set [6] amounted to 11.2 µM. Also, the Ratio in data set [7] was determined as 4.9.
As to `CCOC(=O)c1cc2c(CN(C)C)c(O)c(OC)cc2nc1CSc1ccc(F)cc1`, the CC50 at 216 h in data set [1] was 120 µM. For the same compound, the 50% inhibitory concentration (IC50) in data set [6] was found to be 17.4 µM; in data set [5], 32.8 µM. Further, the values for the Ratio in data set [7] and in data set [4] were 6.9 and 3.7, respectively.
For the compound `CCOC(=O)c1cc2c(Cn3ccnc3)c(O)c(OC)cc2nc1CSc1ccc(OC)c(OC)c1`, in data set [1], the CC50 at 216 h was 189 µM.
Regarding `CCOC(=O)c1cc2c(Cn3ccnc3C)c(O)c(OC)cc2nc1CSc1ccc(F)cc1`, the CC50 at 216 h in data set [1] is 78.5 µM. For the same compound, the values for the IC50 in data set [2] and in data set [5] were 16.2 µM and 30.6 µM, respectively. Moreover, the Ratio is listed as 4.8 in data set [3] and 2.6 in data set [4].
Turning to `CCOC(=O)c1cc2c(Cn3ccnc3)c(O)c(OC)cc2nc1CSc1ccc(F)c(F)c1`, in data set [1], the CC50 at 216 h worked out at 133 µM. Besides, the IC50 amounted to 16.4 µM in data set [2] and 9.4 µM in data set [5]. In addition, the Ratio in data set [3] is 8.1; in data set [4], 14.1.
In the case of `CCOC(=O)c1cc2c(CN3CCCC3)c(O)c(OC)cc2nc1C[S+]([O-])c1ccc(F)c(F)c1` (configuration not stated), the CC50 at 216 h in data set [1] was 16.5 µM. Besides, the Ratio in data set [4] turned out to be 3.1. Also, in data set [5], the concentration for half-maximal inhibition (IC50) is 5.3 µM.
Regarding `CCOC(=O)c1cc2c(Cn3ccnc3)c(O)c(OC)cc2nc1C[S+]([O-])c1ccc(F)cc1` (configuration not stated), the CC50 at 216 h in data set [1] was 160 µM. In addition, the IC50 in data set [6] stood at 26.2 µM; in data set [2], 98.1 µM; in data set [5], 4.7 µM. Further, the values for the Ratio in data set [7], in data set [3] and in data set [4] were 6.1, 1.6 and 34.1, respectively.
Take `CCOC(=O)c1cc2c(Cn3ccnc3)c(O)c(OC)cc2nc1C[S+]([O-])c1cccc(OC)c1` (configuration not stated): the CC50 at 216 h in data set [1] is 194 µM. Further, the half-inhibitory concentration (IC50) in data set [6] stood at 33.1 µM. The Ratio in data set [7] is recorded as 5.9.
As to `CCOC(=O)c1cc2c(CN3CCCCC3)c(O)c(OC)cc2nc1CSc1ccccc1`, the CC50 at 216 h in data set [1] is 60.7 µM. In addition, the Ratio in data set [4] was 1.3. Moreover, in data set [5], the IC50 turned out to be 45.2 µM. The result in data set [8] was inactive.
On to `CCOC(=O)c1cc2c(CN3CCOCC3)c(O)c(OC)cc2nc1CSc1ccc(F)c(F)c1`, for which, in data set [1], the CC50 at 216 h was determined as 79.7 µM. Further, the values for the half-inhibitory concentration (IC50) in data set [6] and in data set [2] were 5.8 µM and 10.9 µM, respectively. The figures for the Ratio in data set [7] and in data set [3] were 13.7 and 7.3, respectively.
Regarding `CCOC(=O)c1cc2c(Cn3ccnc3)c(O)c(OC)cc2nc1C[S+]([O-])c1ccc(F)c(F)c1` (configuration not stated), in data set [1], the CC50 at 216 h came out at 90.8 µM. Further, the Ratio in data set [4] is listed as 7.3. In addition, in data set [5], the IC50 turned out to be 12.5 µM.
Take `CCOC(=O)c1cc2c(CN3CCCC3)c(O)c(OC)cc2nc1CSc1ccc(F)cc1`: in data set [1], the CC50 at 216 h came to 47.3 µM. Also, the values for the IC50 in data set [6], in data set [2] and in data set [5] were 8.5 µM, 9.3 µM and 10.2 µM, respectively. The Ratio was determined as 5.6 in data set [7], 5.1 in data set [3] and 4.6 in data set [4].
Consider `CCOC(=O)c1cc2c(CN3CCCC3)c(O)c(OC)cc2nc1CSc1ccccn1`, for which the CC50 at 216 h in data set [1] worked out at 17.5 µM.
In the case of `CCOC(=O)c1cc2c(CN3CCCCC3)c(O)c(OC)cc2nc1CSc1ccc(F)c(F)c1`, the CC50 at 216 h in data set [1] was 135 µM. The Ratio in data set [4] stood at 5.6. In data set [5], the 50% inhibitory concentration (IC50) amounted to 24.1 µM.
As for `CCOC(=O)c1cc2c(CN3CCCC3)c(O)c(OC)cc2nc1C[S+]([O-])c1ccccn1` (configuration not stated), the CC50 at 216 h in data set [1] was 9.4 µM.
Consider `CCOC(=O)c1cc2c(CN3CCCC3)c(O)c(OC)cc2nc1C[S+]([O-])c1ccc(F)cc1` (configuration not stated), for which, in data set [1], the CC50 at 216 h came to 166 µM. For the same compound, the IC50 was 25.1 µM in data set [6], 21.1 µM in data set [2] and 10.7 µM in data set [5]. The Ratio was found to be 6.6 in data set [7], 7.9 in data set [3] and 15.5 in data set [4].
Take `CCOC(=O)c1cc2c(CN(C)C)c(O)c(OC)cc2nc1C[S+]([O-])c1ccc(F)cc1` (configuration not stated): the CC50 at 216 h in data set [1] was found to be 90.4 µM. Further, the IC50 was 36.5 µM in data set [6] and 21.9 µM in data set [5]. Moreover, the Ratio amounted to 2.5 in data set [7] and 4.1 in data set [4].

For the origin of these results see ChEMBL document CHEMBL1157455, “Synthesis and anti-hepatitis B virus evaluation of novel ethyl 6-hydroxyquinoline-3-carboxylates in vitro” (Bioorg Med Chem, 2008).
